The source of these data is ChEMBL document CHEMBL1150371, “Design and synthesis of benzenesulfonanilides active against methicillin-resistant Staphylococcus aureus and vancomycin-resistant Enterococcus” (Bioorg Med Chem, 2008).

Converted amounts (≈) assume the structure as drawn.

The test system of series [1] is Staphylococcus aureus. In words: Antimicrobial activity against methicillin-resistant Staphylococcus aureus OM584 by microdilution method. The series is classed as functional. A digest of the protocol:
(§1)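 Broth microdilution MIC per Japan Society of Chemotherapy standard method. Cultures grown in sensitivity test broth at 37 °C to OD620 0.1, inoculum ≈10^5 CFU/mL. Twofold dilutions from DMSO stock, 500 to 0.2 µg/mL; 20 h, 37 °C, humid. MIC = lowest concentration clearly inhibiting growth by visual inspection; vancomycin standard; media, DMSO and water controls; at least duplicate.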

Series [2] has as its system Staphylococcus aureus. In words: Antimicrobial activity against methicillin-resistant Staphylococcus aureus at […] by disk diffusion method. The series is classed as functional. A digest of the protocol:
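Overnight nutrient-broth culture (35 °C, 12–18 h) of MRSA OM584 spread on Mueller-Hinton agar; 8-mm paper discs given 10 µL of 20 mM compound in DMSO; plates incubated at 37 °C about 20 h; inhibition zones measured and scored: −, ± (0–1 mm), +1 (1–15 mm), +2 (15–20 mm), +3 (>20 mm).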
For orientation: Agar diffusion results depend on both activity and mobility in agar.

The test system of another series is Enterococcus faecium. The series is described as follows: Antimicrobial activity against vancomycin-resistant Enterococcus faecium FN-1 by microdilution susceptibility test. The series is classed as functional. An outline of the steps: as §1
The test system of a further series is Mus musculus. The series is described as follows: Acute toxicity in mouse at 100 mg/kg, ip upto 14 days. The series is classed as organism-based. More on the design: dose 100 mg/kg, route intraperitoneal. The conditions noted are these: in vivo, 336 h. A digest of the protocol:
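Male mice (15–30 g), water only for 12 h beforehand; compound in 0.5% CMC given ip at doses up to 100 mg kg-1, n = 5/group; toxic symptoms observed up to 14 days.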

By MIC is commonly meant the least concentration at which growth counts as inhibited. Low values mean a more susceptible organism, high ones a less susceptible organism. Take `O=S(=O)(Nc1cc(C(F)(F)F)cc(C(F)(F)F)c1)c1ccc(Cl)cc1`: the MIC against Staphylococcus aureus [1] and against Enterococcus faecium was 7.8 µg/mL (≈ 19.3 µM) in each case. For the same compound, the “inhibition zone (IZ)” value in the series with Staphylococcus aureus [2] is reported as 15 mm.

With `O=S(=O)(Nc1cc(Cl)cc(Cl)c1)c1cc(C(F)(F)F)cc(C(F)(F)F)c1`, in the series with Mus musculus, the Activity entry was “Non-toxic”. The values for the MIC in the series on Staphylococcus aureus [1] and in the series on Enterococcus faecium were 0.5 µg/mL (≈ 1.14 µM) and 1 µg/mL (≈ 2.28 µM), respectively.

For `COc1ccc(S(=O)(=O)Nc2cc(C(F)(F)F)cc(C(F)(F)F)c2)cc1`, the MIC in the series with Staphylococcus aureus [1] and in the series on Enterococcus faecium was 62.5 µg/mL (≈ 157 µM) in each case. Moreover, the “inhibition zone (IZ)” value in the series with Staphylococcus aureus [2] stood at 1 mm.

For the compound `O=S(=O)(Nc1cc(C(F)(F)F)cc(C(F)(F)F)c1)c1ccc(C(F)(F)F)cc1`, the MIC in the series on Staphylococcus aureus [1] worked out at 15.6 µg/mL (≈ 35.7 µM); in the series with Enterococcus faecium, 7.8 µg/mL (≈ 17.8 µM). Moreover, the “inhibition zone (IZ)” value with Staphylococcus aureus [2] is on record as more than 20 mm.

On to `O=S(=O)(Nc1cc(F)cc(F)c1)c1cc(C(F)(F)F)cc(C(F)(F)F)c1`, for which the Activity result in the series with Mus musculus is “Non-toxic”. The results for the MIC against Staphylococcus aureus [1] and in the series with Enterococcus faecium were 2 µg/mL (≈ 4.94 µM) and 7.8 µg/mL (≈ 19.2 µM), respectively.

In the case of `O=[N+]([O-])c1ccc(S(=O)(=O)Nc2cc(C(F)(F)F)cc(C(F)(F)F)c2)cc1`, the values for the MIC in the series on Staphylococcus aureus [1] and with Enterococcus faecium were 31.3 µg/mL (≈ 75.6 µM) and 3.9 µg/mL (≈ 9.41 µM), respectively. Besides, in the series with Staphylococcus aureus [2], the “inhibition zone (IZ)” value is listed as more than 20 mm.
